Results taken from paper PMC4703045 (Chemistry & biology, 2015).

Columns and labels:
[1] = test system: PKG Iβ; test: PKG Iβ kinase activation assay; type: biochemical; settings: Ni-IMAC-purified PKG Iβ, over basal activity (Figure S1B)
[2] = test system: KCa1.1 channel; test: KCa1.1 channel open probability; type: biochemical, rat; settings: 500 nM Ca2+
Summary of the method: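 Inside-out patches excised from enzymatically dispersed cerebral artery smooth muscle cells. Bath (cytosolic face), mM: 140 KCl, 2 MgCl2, 0.1 Mg-ATP, 10 HEPES pH 7.3, 3 EGTA, CaCl2 to 500 nM. Pipette, mM: 120 NaCl, 20 KCl, 2 MgCl2, 1 CaCl2, 10 HEPES pH 7.4. […] NPo normalised to control patches; mean ± SEM.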

[3] = test system: endothelium-denuded posterior cerebral arteries; type: cell-based, rat; settings: paxilline 1 µM; endothelium-denuded control PCAs without S1.5
[4] = test system: posterior cerebral arteries with intact endothelium; type: cell-based, rat; settings: control PCAs with intact endothelium, without S1.5
[5] = target: T1, PKG Iα (Bos taurus, UniProt P00516); test: PKG Iα kinase activation, γ32P-ATP incorporation assay with W15 substrate; type: biochemical; settings: for activation of PKG Iα (in words): absence of cGMP, 15 min pre-incubation at 30°C
T1 sequence (P00516 1-671): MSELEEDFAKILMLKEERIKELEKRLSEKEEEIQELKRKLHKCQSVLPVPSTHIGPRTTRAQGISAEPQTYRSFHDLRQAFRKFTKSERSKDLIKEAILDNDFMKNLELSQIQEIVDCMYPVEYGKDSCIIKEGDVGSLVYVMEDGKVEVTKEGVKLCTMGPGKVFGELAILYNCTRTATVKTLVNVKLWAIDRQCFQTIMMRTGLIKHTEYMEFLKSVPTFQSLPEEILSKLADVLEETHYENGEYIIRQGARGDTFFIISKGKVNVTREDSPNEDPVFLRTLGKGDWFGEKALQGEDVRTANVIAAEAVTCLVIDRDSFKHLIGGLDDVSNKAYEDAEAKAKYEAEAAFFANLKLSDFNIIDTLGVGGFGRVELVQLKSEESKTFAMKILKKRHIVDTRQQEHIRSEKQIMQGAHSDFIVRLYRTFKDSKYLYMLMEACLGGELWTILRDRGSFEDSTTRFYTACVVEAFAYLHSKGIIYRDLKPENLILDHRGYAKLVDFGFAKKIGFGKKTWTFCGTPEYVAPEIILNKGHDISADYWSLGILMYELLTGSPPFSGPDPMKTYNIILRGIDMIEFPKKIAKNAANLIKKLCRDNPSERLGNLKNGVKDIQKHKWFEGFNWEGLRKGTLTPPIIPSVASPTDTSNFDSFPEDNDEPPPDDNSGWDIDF

[6] = Secondary structure by circular dichroism spectroscopy; type: physicochemical; settings: 10 µM peptide in 10 mM PBS pH=7.4, 22°C, 260 to 190 nm
Summary of the method: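 CD spectra at 22°C in a 2 mm cuvette, with 10 µM peptide in 10 mM PBS pH 7.4. Scanned 260–190 nm at 0.5 nm intervals with 2 s integration and 100 nm/min. Ten accumulations were averaged per peptide, and output was given as mean residue ellipticity (mdeg × cm2/dmol × residue).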

[7] = target: cGMP-dependent protein kinase Iα (UniProt P00516)
[8] = target: cGMP-dependent protein kinase Iα (UniProt P00516); remark: listed apart in the source

**Q.** For Nc1nc2c(ncn2[C@@H]2O[C@@H]3COP(=O)(O)O[C@H]3[C@H]2O)c(=O)[nH]1 [cGMP, cyclic guanosine-3’,5’-monophosphate], which “increase in activity under saturating quantities of cGMP” value [1] is on record?
**A.** 15 fold

**Q.** What about the “change in KCa1.1 open probability (NPo)” value ([2]; 50 nM cGMP with recombinant PKG Iα in bath solution) of the same molecule?
**A.** no significant change

**Q.** And the “increase of KCa1.1 NPo above the control” value ([2]; 5 µM cGMP (saturating) with PKG Iα, p<0.002)?
**A.** eight

**Q.** Which “additional constriction on paxilline in control arteries” value [3] does the source give for CC(C)(O)[C@H]1O[C@H]2CC[C@@]3(C)[C@@](O)(CC[C@H]4Cc5c([nH]c6ccccc56)[C@@]43C)C2=CC1=O [paxilline] here?
**A.** 5%

**Q.** And the “paxilline-induced constriction in control arteries” value [4]?
**A.** 4%

**Q.** With Ac-AEAKAKYEAEAAFFANLKLSD-NH2 [S1.11] as the molecule, how does the “activation of PKG Iα (in words)” value [5] read?
**A.** complete loss of activity

**Q.** With “Ac-ALKSENYADKVEFKDAKYEASALANEFADA-NH2 [S1.7]” as the molecule, how does the “helicity (secondary structure by CD)” value [6] read?
**A.** found to not be helical

**Q.** And the “activation of PKG Iα (in words)” value [5]?
**A.** did not activate the kinase

**Q.** With Ac-DAEAKAKYEAEAAFFANLKLSD-NH2 [S1.10] as the molecule, how does the EC50 [5] read?
**A.** 45 ± 4 µM

**Q.** Which “helicity (secondary structure by CD)” value [6] does the source give for Ac-DVSNKAYEDAEAKAKYEAEAA-NH2 [S1.3] here?
**A.** helicity was compromised but not completely lost

**Q.** What about the “activation of PKG Iα (in words)” value [5] of the same molecule?
**A.** completely abolished kinase activity

**Q.** For “Ac-DVSNKAYEDAEAKAKYEAEAAAAANLKLSD-NH2 [S1.6]”, which “helicity (secondary structure by CD)” value [6] is on record?
**A.** increased degree of helicity

**Q.** And the “activation of PKG Iα (in words)” value [5]?
**A.** equivalent to removal of the entire knob

**Q.** For “Ac-DVSNKAYEDAEAKAKYEAEAAFFANLK-NH2 [S1.2]”, which EC50 [5] is on record?
**A.** 35 ± 4 µM

**Q.** For “Ac-DVSNKAYEDAEAKAKYEAEAAFFANLKLSD-NH2 [S1.1]”, which EC50 [5] is on record?
**A.** 35 ± 4 µM

**Q.** What about the “activation of PKG Iα (in words)” value [5] of the same molecule?
**A.** robust and cooperative activation

**Q.** And the “effect on KM for the substrate peptide W15” value ([5]; control experiment (Figure S4))?
**A.** did not affect the KM

**Q.** And the “increase of KCa1.1 channel activity (NPo) versus control” value ([2]; 100 µM peptide pre-incubated with PKG Iα, +10mV, p<0.05)?
**A.** 6 fold

**Q.** With Ac-EDAEAKAKYEAEAAFFANLKLSD-NH2 [S1.9] as the molecule, how does the EC50 [5] read?
**A.** 43 ± 5 µM

**Q.** For “Ac-NKAYEDAEAKAKYEAEAAFFANLKLSD-NH2 [S1.4]”, which EC50 [5] is on record?
**A.** 12 ± 1 µM

B1: S1.4 (peptide)
peptide: Ac-NKAYEDAEAKAKYEAEAAFFANLKLSD-NH2
**Q.** Which maximal velocity of PKG Iα kinase activity with the peptide [7] does the source give for B1 here?
**A.** 80%

B2: S1.2 (peptide)
peptide: Ac-DVSNKAYEDAEAKAKYEAEAAFFANLK-NH2
**Q.** For B2, which maximal efficacy of activation of PKG Iα kinase activity [8] is on record?
**A.** 60 % of maximum
